Columns and labels:
Human alphaherpesvirus 1 [1] = test: Antiviral activity against herpes simplex type-1 expressed as ED50; assay type: functional; details: read-out: ED50 (the source's name)
Procedure, shortened: (§1)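 Plaque reduction in confluent mycoplasma-free Vero cells infected with HSV-1 strain F or HSV-2 strain G (about 100 plaques/well), rocked 1 h, inoculum removed, PBS (pH 7.2) wash. Five or more drug concentrations in maintenance medium with 0.1% pooled human globulin, in replicate.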

Human alphaherpesvirus 2 [2] = test: Antiviral activity against herpes simplex type-2 expressed as ED50; assay type: functional; details: read-out: ED50 (the source's name); procedure, shortened: as §1
Human alphaherpesvirus 1 [3] = test: Antiviral activity against herpes simplex type-1 expressed as ED90; assay type: functional; procedure, shortened: as §1
L1210 = test: In vitro inhibitory activity against L1212/0 cell line; assay type: functional; details: Mus musculus, read-out: ID50 (the source's name)
Procedure, shortened: (§2)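 Mouse leukemia cells (L1210/0, P815/0, P815/Ara-C) at 4×10^4 cells/mL in McCoy's 5A with 15% fetal calf serum, nucleoside added as 20-fold concentrate; 96 h at 37 °C in 5% CO2. Cells Coulter-counted, percent growth inhibition and 50% growth-inhibiting concentration calculated.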

[4] = target: T1, Thymidine kinase (Human herpesvirus 2) (UniProt Q6L709); test: Effect on thymidine kinase in the herpes simplex type-2 infected cells; assay type: functional; parameters: concentration or dose not given beside the values
T1 sequence (whole entry): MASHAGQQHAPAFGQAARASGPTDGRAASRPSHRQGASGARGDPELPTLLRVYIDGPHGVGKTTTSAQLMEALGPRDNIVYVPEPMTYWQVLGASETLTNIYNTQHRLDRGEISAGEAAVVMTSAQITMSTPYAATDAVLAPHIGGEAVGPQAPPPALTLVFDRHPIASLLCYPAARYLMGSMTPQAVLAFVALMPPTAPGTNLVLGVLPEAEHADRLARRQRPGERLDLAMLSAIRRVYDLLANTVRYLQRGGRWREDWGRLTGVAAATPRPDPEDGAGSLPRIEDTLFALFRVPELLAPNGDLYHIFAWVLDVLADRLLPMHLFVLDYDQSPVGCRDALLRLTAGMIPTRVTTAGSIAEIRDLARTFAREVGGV

[5] = test system: Human alphaherpesvirus 2 (HSV-2); test: Ratio of ID50/ID90 in HSV-2 infected cells; assay type: ADME, organism-based; details: human alphaherpesvirus 2, HSV-2 infected cells; read-out: Therapeutic index
Procedure, shortened: (§3)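 Ratio of two measurements. ID50 came from 3-day growth of rapidly dividing Vero cells, by linear regression. ED90 came from plaque reduction in confluent Vero cells infected with HSV-1 strain F or HSV-2 strain G (about 100 plaques/well). After 1 h adsorption, compounds were added at ≥5 concentrations in medium with 0.1% human globulin. Plaques grew 48 h, then were formalin-fixed, crystal-violet-stained and counted; regression was against log concentration.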

P815 [6] = test: In vitro inhibitory activity against P815/0 cell line; assay type: functional; details: Mus musculus, read-out: ID50 (the source's name); procedure, shortened: as §2
[7] = test system: Human alphaherpesvirus 1 (HSV-1); test: Ratio of ID50/ID90 in HSV-1 infected cells; assay type: ADME, organism-based; details: human alphaherpesvirus 1, HSV-1 infected cells; read-out: Therapeutic index; procedure, shortened: as §3
Vero = test: Cytotoxic activity against vero cells was evaluated.; assay type: functional; details: Chlorocebus sabaeus, read-out: ID50 (the source's name)
Procedure, shortened: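 Drug toxicity measured in rapidly dividing Vero cells over 3 days; 50% inhibitory dose (ID50) derived by linear regression analysis.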

Human alphaherpesvirus 2 [8] = test: Antiviral activity against herpes simplex type-2 expressed as ED90; assay type: functional; procedure, shortened: as §1
P815 [9] = test: In vitro inhibitory activity against P815/ara-C cell line; assay type: functional; details: Mus musculus, read-out: ID50 (the source's name); procedure, shortened: as §2
[10] = (§4) Ratio of ID50/ID90 in HSV-1; assay type: functional
[11] = (§5) Ratio of ID50/ID90 in HSV-2; assay type: functional
[12] = test system: Human alphaherpesvirus 1 (HSV-1); test: Ratio of ID50/ID90 in HSV-1 in fected cells; assay type: ADME, organism-based; details: human alphaherpesvirus 1, HSV-1 infected cells; read-out: Therapeutic index; procedure, shortened: as §3
Human alphaherpesvirus 1 [13] = test: Effect of compound on thymidine kinase in the herpes simplex type-2 infected cells; assay type: functional, Human alphaherpesvirus 2
[14] = test system: Human alphaherpesvirus 2 (HSV-2); test: as §5; assay type: ADME, organism-based; details: human alphaherpesvirus 2, in vivo; procedure, shortened: as §3
[15] = test system: Human alphaherpesvirus 1 (HSV-1); test: as §4; assay type: ADME, organism-based; details: human alphaherpesvirus 1, in vivo; procedure, shortened: as §3

Compound | EC50 (Human alphaherpesvirus 1 [1]) [µM] | EC50 (Human alphaherpesvirus 2 [2]) [µM] | ED90 (Human alphaherpesvirus 1 [3]) [µM] | IC50 (L1210) [µM] | Control [4] [%] | selectivity ratio [5] | IC50 (P815 [6]) [µM] | selectivity ratio [7] | IC50 (Vero) [µM] | ED90 (Human alphaherpesvirus 2 [8]) [µM] | IC50 (P815 [9]) [µM] | Therapeutic index [10] | Therapeutic index [11] | selectivity ratio [12] | Control (Human alphaherpesvirus 1 [13]) [%] | selectivity ratio [14] | selectivity ratio [15]
C#Cc1cn([C@@H]2O[C@H](CO)[C@@H](O)[C@@H]2F)c(=O)[nH]c1=O | 1.9 | 3 | 46.6 | 23.5 | 90.8 | 8 | 20.4 | 1.3 | 62 | 7.9 | 84.7 | – | – | – | – | – | –
C=Cc1cn([C@@H]2O[C@H](CO)[C@@H](O)[C@@H]2F)c(=O)nc1N | 0.025 | 0.062 | 0.4 | 10.7 | 111 | 70 | 23.8 | 103 | 41 | 0.59 | > 300 | – | – | – | – | – | –
O=c1[nH]c(=O)n([C@@H]2O[C@H](CO)[C@@H](O)[C@@H]2F)cc1/C=C/Cl | 0.059 | 0.52 | 0.7 | – | 106 | 29 | – | 227 | 159 | 5.5 | – | – | – | – | – | – | –
C=Cc1cn([C@@H]2O[C@H](CO)[C@@H](O)[C@@H]2F)c(=O)[nH]c1=O | 0.009 | 0.09 | 0.043 | 29 | 109 | 19 | 20.8 | 251 | 10.8 | 0.56 | 32.8 | – | – | – | – | – | –
O=c1[nH]c(=O)n([C@@H]2O[C@H](CO)[C@@H](O)[C@@H]2F)cc1/C=C/I | 0.037 | 0.15 | 0.11 | – | 96.2 | 67 | – | 509 | 56 | 0.84 | – | – | – | – | – | – | –
C#Cc1cn([C@@H]2O[C@H](CO)[C@@H](O)[C@@H]2F)c(=O)nc1N | 2.1 | 0.64 | 7.5 | 10.1 | 86.3 | 5 | 52.1 | 4 | 30 | 6 | > 300 | – | – | – | – | – | –
Nc1nc(=O)n([C@@H]2O[C@H](CO)[C@@H](O)[C@@H]2F)cc1/C=C/Br | 0.068 | 0.037 | 0.52 | – | 104 | – | – | – | 23 | 4.5 | – | 44 | 5 | – | – | – | –
Cc1cn([C@@H]2O[C@H](CO)[C@@H](O)[C@@H]2F)c(=O)nc1N | 0.006 | 0.026 | 0.048 | – | 110 | 15 | – | – | 1.5 | 0.1 | – | – | – | 31 | – | – | –
O=c1[nH]c(=O)n([C@@H]2O[C@H](CO)[C@@H](O)[C@@H]2F)cc1/C=C/Br | 0.067 | 0.13 | 0.47 | – | 86 | 138 | – | 216 | 101 | 0.73 | – | – | – | – | – | – | –
CCc1cn([C@@H]2O[C@H](CO)[C@@H](O)[C@@H]2F)c(=O)nc1N | 0.035 | 0.32 | 0.57 | – | 101 | 29 | – | 251 | 143 | 4.9 | – | – | – | – | – | – | –
CCOC(=O)/C=C/c1cn([C@@H]2O[C@H](CO)[C@@H](O)[C@@H]2F)c(=O)nc1N | > 100 | > 100 | >100 | – | – | – | – | – | 126 | >100 | – | – | – | – | 107 | – | –
Nc1nc(=O)n([C@@H]2O[C@H](CO)[C@@H](O)[C@@H]2F)cc1/C=C/C(=O)[O-].[Na+] | > 100 | > 100 | >100 | – | 111 | – | – | – | > 200 | >100 | – | – | – | – | – | – | –
O=c1[nH]c(=O)n([C@H]2C[C@H](O)[C@@H](CO)O2)cc1/C=C/Br [BRIVUDINE] | 0.019 | 0.23 | 0.062 | – | 110 | 11 | – | 3080 | 191 | 17 | – | – | – | – | – | – | –
Cc1cn([C@@H]2O[C@H](CO)[C@@H](O)[C@@H]2F)c(=O)[nH]c1=O [5-METHYL-2'-FLUOROARAURACIL] | 0.01 | 0.023 | 0.042 | 2.95 | 94.1 | – | 0.98 | – | 2.8 | 0.09 | 12.4 | – | – | – | – | – | –
C[Si](C)(C)C#Cc1cn([C@@H]2O[C@H](CO)[C@@H](O)[C@@H]2F)c(=O)[nH]c1=O | 5.7 | 5.1 | 39.5 | 17.8 | 95.8 | 0.5 | 9.8 | 0.4 | 17.1 | 32.1 | 107 | – | – | – | – | – | –
Nc1nc(=O)n([C@@H]2O[C@H](CO)[C@@H](O)[C@@H]2F)cc1/C=C/I | 0.088 | 0.027 | 0.74 | – | 101 | – | – | – | > 200 | 2.3 | – | – | – | – | – | > 87 | > 270

Source: ChEMBL document CHEMBL1123010, “Nucleosides. 133. Synthesis of 5-alkenyl-1-(2-deoxy-2-fluoro-beta-D-arabinofuranosyl)cytosines and related pyrimidine nucleosides as potential antiviral agents” (J Med Chem, 1985)
